Assay results: ChEMBL document CHEMBL4229342, “Synthesis of novel proxyphylline derivatives with dual Anti-Candida albicans and anticancer activity” (Eur J Med Chem, 2018)

Experiments:
Format in all cases: functional
CCRF-CEM [1] = assay: Antiproliferative activity against human CCRF-CEM cells assessed as cell viability at 25 uM after 72 hrs by MTT assay; conditions: read-out: Activity
How it was run: (§1)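 MTT viability assay in CCRF-CEM and MCF-7 cells after 72 h exposure at 25, 50, 100 and 200 µM. Results are relative to control cells without inhibitor in 0.5% DMSO. Done in triplicate; values are means ± SD of three independent experiments.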

CCRF-CEM [2] = assay: Antiproliferative activity against human CCRF-CEM cells assessed as cell viability at 50 uM after 72 hrs by MTT assay; conditions: read-out: Activity; how it was run: as §1
CCRF-CEM [3] = assay: Antiproliferative activity against human CCRF-CEM cells assessed as cell viability at 100 uM after 72 hrs by MTT assay; conditions: read-out: Activity; how it was run: as §1
CCRF-CEM [4] = assay: Antiproliferative activity against human CCRF-CEM cells assessed as cell viability at 200 uM after 72 hrs by MTT assay; conditions: read-out: Activity; how it was run: as §1
MCF7 [5] = assay: Antiproliferative activity against human MCF7 cells assessed as cell viability at 25 uM after 72 hrs by MTT assay; conditions: MCF7, 72 h, read-out: Activity; how it was run: as §1
MCF7 [6] = assay: Antiproliferative activity against human MCF7 cells assessed as cell viability at 50 uM after 72 hrs by MTT assay; conditions: MCF7, 72 h, read-out: Activity; how it was run: as §1
MCF7 [7] = assay: Antiproliferative activity against human MCF7 cells assessed as cell viability at 100 uM after 72 hrs by MTT assay; conditions: MCF7, 72 h, read-out: Activity; how it was run: as §1
MCF7 [8] = assay: Antiproliferative activity against human MCF7 cells assessed as cell viability at 200 uM after 72 hrs by MTT assay; conditions: MCF7, 72 h, read-out: Activity; how it was run: as §1
Candida albicans [9] = assay: Growth inhibition of Candida albicans ATCC 90028 at 16 ug/ml incubated for 18 hrs at 35 degC by broth microdilution method relative to control; conditions: ATCC 90028, 18 h, read-out: GI
Candida albicans [10] = assay: Growth inhibition of Candida albicans ATCC 90028 at 16 ug/ml incubated for 48 hrs at 35 degC by broth microdilution method relative to control; conditions: ATCC 90028, 48 h, read-out: GI
Candida albicans [11] = assay: Growth inhibition of Candida albicans ATCC 90028 at 8 ug/ml incubated for 18 hrs at 35 degC by broth microdilution method relative to control; conditions: ATCC 90028, 18 h, read-out: GI
Candida albicans [12] = assay: Growth inhibition of Candida albicans ATCC 90028 at 8 ug/ml incubated for 48 hrs at 35 degC by broth microdilution method relative to control; conditions: ATCC 90028, 48 h, read-out: GI
Candida albicans [13] = assay: Growth inhibition of Candida albicans ATCC 90028 at 4 ug/ml incubated for 18 hrs at 35 degC by broth microdilution method relative to control; conditions: ATCC 90028, 18 h, read-out: GI
Candida albicans [14] = assay: Growth inhibition of Candida albicans ATCC 90028 at 8 ug/ml incubated for 4 hrs at 35 degC by broth microdilution method relative to control; conditions: ATCC 90028, 4 h, read-out: GI
Candida albicans [15] = assay: Growth inhibition of Candida albicans ATCC 90028 at 2 ug/ml incubated for 18 hrs at 35 degC by broth microdilution method relative to control; conditions: ATCC 90028, 18 h, read-out: GI
Candida albicans [16] = assay: Growth inhibition of Candida albicans ATCC 90028 at 2 ug/ml incubated for 4 hrs at 35 degC by broth microdilution method relative to control; conditions: ATCC 90028, 4 h, read-out: GI
Candida albicans [17] = assay: Growth inhibition of Candida albicans ATCC 90028 at 1 ug/ml incubated for 18 hrs at 35 degC by broth microdilution method relative to control; conditions: ATCC 90028, 18 h, read-out: GI
Candida albicans [18] = assay: Growth inhibition of Candida albicans ATCC 90028 at 1 ug/ml incubated for 4 hrs at 35 degC by broth microdilution method relative to control; conditions: ATCC 90028, 4 h, read-out: GI
Candida albicans [19] = assay: Growth inhibition of Candida albicans ATCC 90028 at 0.5 ug/ml incubated for 18 hrs at 35 degC by broth microdilution method relative to control; conditions: ATCC 90028, 18 h, read-out: GI
Candida albicans [20] = assay: Growth inhibition of Candida albicans ATCC 90028 at 0.5 ug/ml incubated for 4 hrs at 35 degC by broth microdilution method relative to control; conditions: ATCC 90028, 4 h, read-out: GI
Candida albicans [21] = assay: Growth inhibition of Candida albicans ATCC 90028 at 0.25 ug/ml incubated for 18 hrs at 35 degC by broth microdilution method relative to control; conditions: ATCC 90028, 18 h, read-out: GI
Candida albicans [22] = assay: Growth inhibition of Candida albicans ATCC 90028 at 0.25 ug/ml incubated for 4 hrs at 35 degC by broth microdilution method relative to control; conditions: ATCC 90028, 4 h, read-out: GI
Candida albicans [23] = assay: Growth inhibition of Candida albicans ATCC 90028 at 0.125 ug/ml incubated for 18 hrs at 35 degC by broth microdilution method relative to control; conditions: ATCC 90028, 18 h, read-out: GI
Candida albicans [24] = assay: Growth inhibition of Candida albicans ATCC 90028 at 0.125 ug/ml incubated for 4 hrs at 35 degC by broth microdilution method relative to control; conditions: ATCC 90028, 4 h, read-out: GI
Candida albicans [25] = assay: Growth inhibition of Candida albicans ATCC 90028 at 0.0625 ug/ml incubated for 18 hrs at 35 degC by broth microdilution method relative to control; conditions: ATCC 90028, 18 h, read-out: GI
Candida albicans [26] = assay: Growth inhibition of Candida albicans ATCC 90028 at 0.0625 ug/ml incubated for 4 hrs at 35 degC by broth microdilution method relative to control; conditions: ATCC 90028, 4 h, read-out: GI
Candida albicans [27] = assay: Growth inhibition of Candida albicans ATCC 90028 at 0.0313 ug/ml incubated for 18 hrs at 35 degC by broth microdilution method relative to control; conditions: ATCC 90028, 18 h, read-out: GI
Candida albicans [28] = assay: Growth inhibition of Candida albicans ATCC 90028 at 0.0313 ug/ml incubated for 4 hrs at 35 degC by broth microdilution method relative to control; conditions: ATCC 90028, 4 h, read-out: GI
Candida albicans [29] = assay: Fungicidal activity against Candida albicans ATCC 90028 assessed as log reduction in cell viability at 16 ug/ml after 48 hrs at 35 degC
How it was run: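 MFC assay on C. albicans ATCC 90028 following M27-A3, at the molar equivalent of 16 µg/mL. CFU of treated cells were compared with CFU of the untreated inoculum. Activity is given as lg R = lg CFU/mL control − lg CFU/mL treated, and lg R ≥3 was defined as fungicidal. Values are means of two independent experiments.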

Structure (SMILES) | viability at 25 µM (CCRF-CEM [1]) [%] | viability at 50 µM (CCRF-CEM [2]) [%] | viability at 100 µM (CCRF-CEM [3]) [%] | viability at 200 µM (CCRF-CEM [4]) [%] | viability at 25 µM (MCF7 [5]) [%] | viability at 50 µM (MCF7 [6]) [%] | viability at 100 µM (MCF7 [7]) [%] | viability at 200 µM (MCF7 [8]) [%] | inhibition of growth at 16 µg/mL (Candida albicans [9]) [%] | inhibition of growth at 16 µg/mL (Candida albicans [10]) [%] | inhibition of growth at 8 µg/mL (Candida albicans [11]) [%] | inhibition of growth at 8 µg/mL (Candida albicans [12]) [%] | inhibition of growth at 4 µg/mL (Candida albicans [13]) [%] | inhibition of growth at 2 µg/mL (Candida albicans [15]) [%] | inhibition of growth at 2 µg/mL (Candida albicans [16]) [%] | inhibition of growth at 1 µg/mL (Candida albicans [17]) [%] | inhibition of growth at 1 µg/mL (Candida albicans [18]) [%] | inhibition of growth at 0.5 µg/mL (Candida albicans [19]) [%] | inhibition of growth at 0.5 µg/mL (Candida albicans [20]) [%] | inhibition of growth at 0.25 µg/mL (Candida albicans [21]) [%] | also measured
CC(Cn1cnc2c1c(=O)n(C)c(=O)n2C)OC(=O)N1c2ccccc2Sc2ccccc21 (configuration not stated) | 105 | 77.4 | 33.8 | 47.1 | 90.5 | 89.9 | 73.4 | 37 | 100 | 99.2 | 99.7 | 99.2 | 99.9 | 99.8 | 99.2 | 99.8 | 99 | 99.8 | 99.5 | 100 | inhibition of growth at 8 µg/mL (Candida albicans [14]): 99.5%; inhibition of growth at 0.25 µg/mL (Candida albicans [22]): 99.5%; inhibition of growth at 0.125 µg/mL (Candida albicans [23]): 99.9%; inhibition of growth at 0.125 µg/mL (Candida albicans [24]): 99.2%; inhibition of growth at 0.0625 µg/mL (Candida albicans [25]): 99.9%; inhibition of growth at 0.0625 µg/mL (Candida albicans [26]): 99.2%; inhibition of growth at 0.0313 µg/mL (Candida albicans [27]): 100%; inhibition of growth at 0.0313 µg/mL (Candida albicans [28]): 99.3%; log(activity) (Candida albicans [29]): 0.3
CC(Cn1cnc2c1c(=O)n(C)c(=O)n2C)OC(=O)CC(=O)c1ccc(F)cc1 (configuration not stated) | 83.5 | 51.1 | 43.8 | 20.1 | 88.5 | 77.9 | 83.8 | 76.8 | 100 | 99.7 | 99.8 | 99.3 | 100 | 100 | 99.3 | 100 | 100 | 99.7 | 99.3 | 99.7 | inhibition of growth at 8 µg/mL (Candida albicans [14]): 99.4%; inhibition of growth at 0.25 µg/mL (Candida albicans [22]): 99.3%; inhibition of growth at 0.125 µg/mL (Candida albicans [23]): 99.8%; inhibition of growth at 0.125 µg/mL (Candida albicans [24]): 99.5%; inhibition of growth at 0.0625 µg/mL (Candida albicans [25]): 99.9%; inhibition of growth at 0.0625 µg/mL (Candida albicans [26]): 99.3%; inhibition of growth at 0.0313 µg/mL (Candida albicans [27]): 99.7%; inhibition of growth at 0.0313 µg/mL (Candida albicans [28]): 98.9%; log(activity) (Candida albicans [29]): 0.9
CC(Cn1cnc2c1c(=O)n(C)c(=O)n2C)OC(=O)C1c2ccccc2-c2ccccc21 (configuration not stated) | 41.5 | 2.8 | 0.1 | 2.3 | 101 | 85.1 | 63.5 | 28.3 | 99.8 | 99.3 | 99.8 | 99.4 | 100 | 100 | 99.4 | 99.8 | 99.3 | 99.8 | 99.1 | 99.9 | inhibition of growth at 8 µg/mL (Candida albicans [14]): 99.4%; inhibition of growth at 0.25 µg/mL (Candida albicans [22]): 99%; inhibition of growth at 0.125 µg/mL (Candida albicans [23]): 99.7%; inhibition of growth at 0.125 µg/mL (Candida albicans [24]): 98.9%; inhibition of growth at 0.0625 µg/mL (Candida albicans [25]): 99.7%; inhibition of growth at 0.0625 µg/mL (Candida albicans [26]): 99%; inhibition of growth at 0.0313 µg/mL (Candida albicans [27]): 99.8%; inhibition of growth at 0.0313 µg/mL (Candida albicans [28]): 99.3%; log(activity) (Candida albicans [29]): 0.8
Cc1ccc(C(=O)CC(=O)OC(C)Cn2cnc3c2c(=O)n(C)c(=O)n3C)cc1 (configuration not stated) | 89.5 | 74.2 | 67.3 | 31.6 | 89 | 82.2 | 86.6 | 82.7 | 100 | 99.1 | 100 | 99.3 | 100 | 100 | 99.2 | 100 | 99.2 | 99.8 | 99.2 | 100 | inhibition of growth at 0.25 µg/mL (Candida albicans [22]): 99.2%; inhibition of growth at 0.125 µg/mL (Candida albicans [23]): 100%; inhibition of growth at 0.0625 µg/mL (Candida albicans [25]): 99.8%; inhibition of growth at 0.0625 µg/mL (Candida albicans [26]): 99.3%; inhibition of growth at 0.0313 µg/mL (Candida albicans [27]): 100%; inhibition of growth at 0.0313 µg/mL (Candida albicans [28]): 99.8%; log(activity) (Candida albicans [29]): 0.5
Brc1c(Br)c(Br)c2[nH]cnc2c1Br | 6.3 | 0 | 0 | 0 | 19.6 | 24.6 | 9 | 1.7 |  |  |  |  |  |  |  |  |  |  |  |  | 
